Here are results for one compound from ChEMBL document CHEMBL1131215, “Anhydrolide macrolides. 1. Synthesis and antibacterial activity of 2,3-anhydro-6-O-methyl 11,12-carbamate erythromycin A analogues” (1998).

Converted amounts (≈) assume the structure as drawn.

Holding throughout (type): functional
For one assay, the system named is Haemophilus influenzae. Kind of assay: In vitro antibacterial activity against DILL strain of Haemophilus influenzae. The procedure, abridged: (§1)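 MIC determined by standard agar dilution; values in μg/mL.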
In assay [1] the test system is Staphylococcus aureus. Kind of assay: In vitro antibacterial activity against 6538P strain of Staphylococcus aureus. The note with it: Staphylococcus aureus. The procedure, abridged:
as §1

In assay [2] the test system is Staphylococcus aureus. Briefly: In vitro antibacterial activity against A5177 strain of Staphylococcus aureus. As to conditions: Staphylococcus aureus. The procedure, abridged:
as §1

The test system of assay [3] is Streptococcus pneumoniae. Briefly: In vitro antibacterial activity against 5649 strain of Streptococcus pneumoniae. The note with it: Streptococcus pneumoniae. The procedure, abridged: as §1
The test system of assay [4] is Streptococcus pyogenes. Briefly: In vitro antibacterial activity against 930 strain of Streptococcus pyogenes. The note with it: Streptococcus pyogenes. The procedure, abridged:
as §1

Assay [5] concerns Streptococcus pneumoniae. Kind of assay: In vitro antibacterial activity against ATCC 6303 strain of Streptococcus pneumoniae. As to conditions: Streptococcus pneumoniae, ATCC 6303. The procedure, abridged:
as §1

For assay [6], the system named is Streptococcus pneumoniae. Kind of assay: In vitro antibacterial activity against Streptococcus pneumoniae 5979. In a few lines:
as §1

Assay [7] deals with Streptococcus pyogenes. Kind of assay: In vitro antibacterial activity against PIU 2548 strain of Streptococcus pyogenes. As to conditions: Streptococcus pyogenes. In a few lines: as §1
The nature of assay [8]: In vitro antibacterial activity against A-5278 strain of Staphylococcus aureus. As to conditions: Staphylococcus aureus. In a few lines: as §1

As for `CC[C@H]1OC(=O)/C(C)=C/[C@H](C)[C@@H](O[C@@H]2O[C@H](C)C[C@H](N(C)C)[C@H]2O)[C@@](C)(OC)C[C@@H](C)C(=O)[C@H](C)[C@H]2N(CCc3ccccc3)C(=O)O[C@]12C`, the MIC with Haemophilus influenzae was found to be 32 µg/mL (≈ 45.7 µM); in the assay with Staphylococcus aureus [1], 0.39 µg/mL (≈ 0.556 µM); against Staphylococcus aureus [2] it was 0.1 µg/mL (≈ 0.143 µM); in the assay on Streptococcus pneumoniae [3], 1 µg/mL (≈ 1.43 µM); in the assay on Streptococcus pyogenes [4], 25 µg/mL (≈ 35.7 µM); with Streptococcus pneumoniae [5] it was 0.03 µg/mL (≈ 0.0428 µM). Besides, the MIC in the assay with Streptococcus pneumoniae [6] came to 64 µg/mL (≈ 91.3 µM); in the assay on Streptococcus pyogenes [7], 0.01 µg/mL (≈ 0.0143 µM); in [8], 50 µg/mL (≈ 71.3 µM).
